# Experiments:
# Format in all cases: functional, organism-based
# [1] = biological target: T1, Serotonin 3 (5-HT3) receptor (Rattus norvegicus) (UniProt P35563+Q9JJ16); assay: 5-hydroxytryptamine 3 receptor antagonistic activity measured by inhibition of 5-HT-induced bradycardia (iv administration 10 ug/kg dose in urethane-anesthetized rats)
# How it was run: (§1)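 Urethane-anesthetized rats. First 5HT challenge 30 μg/kg iv gives a transient bradycardia. Once heart rate is back at steady state (≤5 min), test compound or saline goes in via the femoral vein. 5HT 30 μg/kg iv is repeated 15 min later. % inhibition is the difference between first and second bradycardia at peak, each animal its own control. Means ± SEM, groups of 3–16 rats.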
# [2] = biological target: T1, Serotonin 3 (5-HT3) receptor (Rattus norvegicus); assay: 5-hydroxytryptamine 3 receptor antagonistic activity as inhibition of 5-HT-induced bradycardia after iv administration of 100 ug/kg dose in urethane-anesthetized rats; how it was run: as §1
# [3] = biological target: T1, Serotonin 3 (5-HT3) receptor (Rattus norvegicus); assay: 5-hydroxytryptamine 3 receptor antagonistic activity was measured by the inhibition of 5H+ T-induced bradycardia after iv administration of 3 ug/kg dose in urethane-anesthetized rats
# How it was run: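 Urethane-anesthetized rats; antagonist or saline given iv via femoral vein after heart rate settled (≤5 min) from an initial 5HT challenge (30 µg/kg iv). 5HT was given again 15 min later. Peak bradycardia measured, each rat its own control; % inhibition = difference between first and second responses. Groups of 3–16 rats, means ± SEM.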
# [4] = biological target: T1, Serotonin 3 (5-HT3) receptor (Rattus norvegicus); assay: Compound was tested for the inhibition of 5-HT-induced bradycardia after intravenous administration of 30 ug/kg dose in urethane-anesthetized rats; how it was run: as §1
# [5] = biological target: T1, Serotonin 3 (5-HT3) receptor (Rattus norvegicus); assay: 5-hydroxytryptamine 3 receptor antagonistic activity was measured by the inhibition of 5H+ T-induced bradycardia after iv administration of 1000 ug/kgetized rats; how it was run: as §1
# [6] = biological target: T1, Serotonin 3 (5-HT3) receptor (Rattus norvegicus); assay: 5-hydroxytryptamine 3 receptor antagonistic activity was measured by the inhibition of 5H+ T-induced bradycardia after iv administration of 1000 ug/kg dose in urethane-anesthetized rats; how it was run: as §1
# [7] = biological target: T1, Serotonin 3 (5-HT3) receptor (Rattus norvegicus); assay: 5-HT3 receptor antagonistic activity was measured by the inhibition of 5-HT-induced bradycardia after iv administration of 1000 ug/kg dose in urethane-anesthetized rats; how it was run: as §1
SMILES,inhibition [1],further results
CN1C2CCC1CC(NC(=O)c1cccc3c1CC(C)(C)O3)C2 (centres undefined),2.1%,
CN1C2CCC1CC(NC(=O)c1c(Cl)ccc3c1OC(C)(C)C3)C2 (centres undefined),0.8%,
Cc1cc2c(c(C(=O)OC3CC4CCC(C3)N4C)c1)OCC2 (centres undefined),28.8%,inhibition [2]: 67.2%
CC1Cc2cccc(C(=O)NC3CC4CCC(C3)N4C)c2O1 (centres undefined),22.3%,inhibition [2]: 87.6%
CC1Oc2c(C(=O)OC3CC4CCC(C3)N4C)cccc2C1C (stereo in doubt; 26),29.9%,inhibition [3]: 1.8%; inhibition [4]: 78.7%
CN1C2CCC1CC(OC(=O)c1cccc3oc4ccccc4c13)C2 (centres undefined),0%,inhibition [5]: 66.3%; inhibition [2]: 12.4%
Cc1cc2cccc(C(=O)OC3CC4CCC(C3)N4C)c2o1 (centres undefined),7.3%,
CN1[C@@H]2CC[C@H]1C[C@H](OC(=O)c1ccccc1)C2,,inhibition [6]: 88.1%
CN1C2CCC1CC(NC(=O)c1cc(O)cc3c1OC(C)(C)C3)C2 (centres undefined),54.7%,
CN1C2CCC1CC(NC(=O)c1cccc3c1OC(C)(C)C3)C2 (centres undefined),47.5%,inhibition [3]: 13.7%
CN1[C@@H]2CC[C@H]1C[C@@H](OC(=O)c1cc(Cl)cc(Cl)c1)C2,9.7%,inhibition [2]: 71.4%
CN1C2CCC1CC(NC(=O)c1ccc(Cl)c3c1OC(C)(C)C3)C2 (centres undefined),1.9%,
CN1C2CCC1CC(OC(=O)c1ccc3c(c1)oc1ccccc13)C2 (centres undefined),,inhibition [6]: 1.5%
CN1C2CCC1CC(OC(=O)c1cccc3c1OCC3)C2 (centres undefined),27%,inhibition [2]: 51.2%
Cc1coc2c(C(=O)OC3CC4CCC(C3)N4C)cccc12 (centres undefined),7.7%,
CN1CCC(OC(=O)c2ccccc2)CC1,,inhibition [7]: 0%
CN1C2CCC1CC(NC(=O)c1ccc3c(c1)CC(C)(C)O3)C2 (centres undefined),16.7%,
CN1[C@@H]2CC[C@H]1C[C@@H](NC(=O)c1cc(Cl)cc3c1OC(C)(C)C3)C2 (stereo in doubt; 50),67.1%,inhibition [3]: 25.9%
CN1C2CCC1CC(NC(=O)c1ccc3c(c1)OC(C)(C)C3)C2 (centres undefined),0%,
